Source: ChEMBL document CHEMBL1153798, “Substituted tetrahydroquinolines as potent allosteric inhibitors of reverse transcriptase and its key mutants” (Bioorg Med Chem Lett, 2009)

Legend:
[1] = tested on: Human immunodeficiency virus 1; test: Antiviral activity against HIV1 3B infected human MT4 cells assessed as drug level required for 95% inhibition in the presence of 10% fetal bovine serum; assay type: functional
In short: (§1)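 Spread assay: MT-4 human T-lymphoid cells in RPMI 1640 with either 10% FBS or 50% NHS; CIC95 taken as the concentration blocking >95% of virus spread. Wild-type virus H9IIIB or R8 as stated per line. Geometric mean of at least two determinations, individual values within 25% of the mean.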

[2] = tested on: Human immunodeficiency virus 1; test: Antiviral activity against HIV1 3B infected human MT4 cells assessed as drug level required for 95% inhibition in the presence of 50% normal human serum; assay type: functional; in short: as §1
[3] = tested on: Human immunodeficiency virus 1; test: Antiviral activity against HIV1 R8 infected human MT4 cells assessed as drug level required for 95% inhibition in the presence of 10% fetal bovine serum; assay type: functional; in short: as §1
[4] = tested on: Human immunodeficiency virus 1; test: Antiviral activity against HIV1 R8 infected human MT4 cells assessed as drug level required for 95% inhibition in the presence of 50% normal human serum; assay type: functional; in short: as §1
[5] = tested on: Human immunodeficiency virus 1; test: Ratio of IC50 for HIV1 carrying reverse transcriptase Y181C mutant to IC50 for wild type HIV1 in the presence of 40% normal human serum; assay type: functional
[6] = tested on: Human immunodeficiency virus 1; test: Ratio of IC50 for HIV1 carrying reverse transcriptase V106A/G190A/F227L mutant to IC50 for wild type HIV1 in the presence of 40% normal human serum; assay type: functional
[7] = Inhibition of HIV1 reverse transcriptase K103 mutant
[8] = tested on: Human immunodeficiency virus 1; test: Ratio of IC50 for HIV1 carrying reverse transcriptase […] mutant to IC50 for wild type HIV1 in the presence of 40% normal human serum; assay type: functional
[9] = Half life in Sprague-Dawley rat at 10 mg/kg, po and 2 mg/kg, iv; assay type: ADME, organism-based; conditions: in vivo
[10] = tested on: Human immunodeficiency virus 1; test: Antiviral activity against HIV1 carrying reverse transcriptase K103N/ Y181C/G190A mutant infected human MT4 cells by phenoscreen assay in the presence of 40 percent normal human serum; assay type: functional, organism-based; conditions: Human immunodeficiency virus 1, MT4
In short: (§2)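 Phenotypic recombinant-virus assay (Phenoscreen, Monogram Bioscience), run with 40% normal human serum present. IC50 is the compound concentration in cell culture that inhibits viral replication by 50%.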

[11] = tested on: Human immunodeficiency virus 1; test: Ratio of IC50 for HIV1 carrying reverse transcriptase […]/ Y181C/G190A mutant to IC50 for wild type HIV1 in the presence of 40% normal human serum; assay type: functional
[12] = tested on: Human immunodeficiency virus 1; test: Antiviral activity against HIV1 carrying reverse transcriptase Y181C/G190A mutant infected human MT4 cells by phenoscreen assay in the presence of 40 percent normal human serum; assay type: functional, organism-based; conditions: Human immunodeficiency virus 1, MT4; in short: as §2
[13] = tested on: Human immunodeficiency virus 1; test: Antiviral activity against HIV1 carrying reverse transcriptase K101E/ Y181C/G190A mutant infected human MT4 cells by phenoscreen assay in the presence of 40 percent normal human serum; conditions: Human immunodeficiency virus 1, MT4
[14] = tested on: Human immunodeficiency virus 1; test: Antiviral activity against HIV1 carrying reverse transcriptase G190S mutant infected human MT4 cells by phenoscreen assay in the presence of 40 percent normal human serum; conditions: Human immunodeficiency virus 1, MT4
[15] = tested on: Human immunodeficiency virus 1; test: Ratio of IC50 for HIV1 carrying reverse transcriptase […]/G190A mutant to IC50 for wild type HIV1 in the presence of 40% normal human serum; assay type: functional
[16] = tested on: Human immunodeficiency virus 1; test: Ratio of IC50 for HIV1 carrying reverse transcriptase K103N/V179E mutant to IC50 for wild type HIV1 in the presence of 40% normal human serum; assay type: functional
[17] = tested on: Human immunodeficiency virus 1; test: Antiviral activity against HIV1 carrying reverse transcriptase G190A mutant infected human MT4 cells by phenoscreen assay in the presence of 40 percent normal human serum; conditions: Human immunodeficiency virus 1, MT4
[18] = tested on: Human immunodeficiency virus 1; test: Ratio of IC50 for HIV1 carrying reverse transcriptase K103N/P225H mutant to IC50 for wild type HIV1 in the presence of 40% normal human serum; assay type: functional
[19] = tested on: Human immunodeficiency virus 1; test: Ratio of IC50 for HIV1 carrying reverse transcriptase K103N/Y181C mutant to IC50 for wild type HIV1 in the presence of 40% normal human serum; assay type: functional
[20] = tested on: Rattus norvegicus; test: Hepatic clearance in rat at 10 mg/kg, po and 2 mg/kg, iv; conditions: in vivo
[21] = tested on: Human immunodeficiency virus 1; test: Antiviral activity against HIV1 carrying reverse transcriptase Y181C mutant infected human MT4 cells by phenoscreen assay in the presence of 40 percent normal human serum; assay type: functional, organism-based; conditions: Human immunodeficiency virus 1, MT4; in short: as §2
[22] = tested on: Human immunodeficiency virus 1; test: Antiviral activity against HIV1 carrying reverse transcriptase V106A/G190A/F227L mutant infected human MT4 cells by phenoscreen assay in the presence of 40 percent normal human serum; assay type: functional, organism-based; conditions: Human immunodeficiency virus 1, MT4; in short: as §2
[23] = tested on: Human immunodeficiency virus 1; test: Antiviral activity against HIV1 infected human MT4 cells by phenoscreen assay in the presence of 40 percent normal human serum; assay type: functional, organism-based; conditions: Human immunodeficiency virus 1, MT4
[24] = tested on: Human immunodeficiency virus 1; test: Antiviral activity against HIV1 carrying reverse transcriptase K103N mutant infected human MT4 cells by phenoscreen assay in the presence of 40 percent normal human serum; assay type: functional, organism-based; conditions: Human immunodeficiency virus 1, MT4; in short: as §2
[25] = tested on: Human immunodeficiency virus 1; test: Antiviral activity against HIV1 carrying reverse transcriptase […]/G190A mutant infected human MT4 cells in the presence of 40 percent normal human serum; assay type: functional; in short: as §2
[26] = tested on: Human immunodeficiency virus 1; test: Ratio of IC50 for HIV1 carrying reverse transcriptase Y188L mutant to IC50 for wild type HIV1 in the presence of 40% normal human serum; assay type: functional
[27] = tested on: Human immunodeficiency virus 1; test: Ratio of IC50 for HIV1 carrying reverse transcriptase G190A mutant to IC50 for wild type HIV1 in the presence of 40% normal human serum; assay type: functional
[28] = tested on: Human immunodeficiency virus 1; test: Antiviral activity against HIV1 carrying reverse transcriptase Y188L mutant infected human MT4 cells by phenoscreen assay in the presence of 40 percent normal human serum; assay type: functional, organism-based; conditions: Human immunodeficiency virus 1, MT4; in short: as §2
[29] = tested on: Human immunodeficiency virus 1; test: Antiviral activity against HIV1 carrying reverse transcriptase K103N/G190A mutant infected human MT4 cells by phenoscreen assay in the presence of 40 percent normal human serum; assay type: functional, organism-based; conditions: Human immunodeficiency virus 1, MT4; in short: as §2
[30] = tested on: Human immunodeficiency virus 1; test: Ratio of IC50 for HIV1 carrying reverse transcriptase K103N mutant to IC50 for wild type HIV1 in the presence of 40% normal human serum; assay type: functional
[31] = tested on: Human immunodeficiency virus 1; test: Antiviral activity against HIV1 carrying reverse transcriptase K101E/G190A mutant infected human MT4 cells by phenoscreen assay in the presence of 40 percent normal human serum; conditions: Human immunodeficiency virus 1, MT4
[32] = tested on: Human immunodeficiency virus 1; test: Ratio of IC50 for HIV1 carrying reverse transcriptase G190S mutant to IC50 for wild type HIV1 in the presence of 40% normal human serum; assay type: functional
[33] = tested on: Human immunodeficiency virus 1; test: Antiviral activity against HIV1 carrying reverse transcriptase K103N/P225H mutant infected human MT4 cells by phenoscreen assay in the presence of 40 percent normal human serum; assay type: functional, organism-based; conditions: Human immunodeficiency virus 1, MT4; in short: as §2
[34] = tested on: Human immunodeficiency virus 1; test: Antiviral activity against HIV1 carrying reverse transcriptase K103N/V179E mutant infected human MT4 cells by phenoscreen assay in the presence of 40 percent normal human serum; assay type: functional, organism-based; conditions: Human immunodeficiency virus 1, MT4; in short: as §2
[35] = tested on: Human immunodeficiency virus 1; test: Ratio of IC50 for HIV1 carrying reverse transcriptase K103N/G190A mutant to IC50 for wild type HIV1 in the presence of 40% normal human serum; assay type: functional
[36] = tested on: Human immunodeficiency virus 1; test: Antiviral activity against HIV1 carrying reverse transcriptase […] mutant infected human MT4 cells by phenoscreen assay in the presence of 40 percent normal human serum; assay type: functional, organism-based; conditions: Human immunodeficiency virus 1, MT4; in short: as §2
[37] = tested on: Human immunodeficiency virus 1; test: Ratio of IC50 for HIV1 carrying reverse transcriptase Y181C/G190A mutant to IC50 for wild type HIV1 in the presence of 40% normal human serum; assay type: functional
[38] = tested on: Canis familiaris; test: Hepatic clearance in Beagle dog at 1 mg/kg, po and 0.5 mg/kg, iv; assay type: ADME, organism-based, Canis lupus familiaris, Liver; conditions: in vivo
In short: (§3)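 Beagle dogs (n = 2) dosed singly, po 1 mg/kg and iv 0.5 mg/kg; iv cassette co-administered with other analogues at 0.125 mg/kg. Interanimal variability below 20%.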

[39] = Half life in Beagle dog at 1 mg/kg, po and 0.5 mg/kg, iv; assay type: ADME, organism-based, Canis lupus familiaris; conditions: in vivo; in short: as §3
[40] = Protein binding in human plasma; assay type: ADME, cell-free; conditions: read-out: PB

NS(=O)(=O)c1ccc(NC(=O)CSC(=O)N2CCCc3cc(Cl)ccc32)c(Cl)c1
ID95 [1]: 141 nM
ID95 [2]: 1250 nM

O=C(CSC(=O)N1CCCc2cc(Cl)cc(Cl)c21)Nc1ccc(C(=O)NCc2ccccc2)cc1Cl
Activity [3]: 63 nM
Activity [4]: 307 nM

CS(=O)(=O)c1ccc(NC(=O)CSC(=O)N2CCCc3cc(Cl)cc(Cl)c32)c(Cl)c1
fold change (FC) [5]: 19
fold change (FC) [6]: >56
IC50 [7]: 3 nM
fold change (FC) [8]: 11
half-life [9]: 102 min
IC50 [10]: > 250 nM
fold change (FC) [11]: >56
IC50 [12]: > 250 nM
IC50 [13]: > 250 nM
IC50 [14]: > 250 nM
fold change (FC) [15]: >56
fold change (FC) [16]: 1.7
IC50 [17]: 157 nM
fold change (FC) [18]: 2.1
fold change (FC) [19]: 33.2
CL [20]: 84 mL/min/kg
IC50 [21]: 86.6 nM
IC50 [22]: > 250 nM
IC50 [23]: 4.5 nM
IC50 [24]: 2 nM
Activity [3]: 5.6 nM
fold change (FC) [25]: >56
fold change (FC) [26]: >56
fold change (FC) [27]: 34.8
IC50 [28]: > 250 nM
IC50 [29]: 57.2 nM
fold change (FC) [30]: 0.4
IC50 [31]: > 250 nM
fold change (FC) [32]: >56
IC50 [33]: 9.3 nM
Activity [4]: 5.7 nM
IC50 [34]: 7.5 nM
fold change (FC) [35]: 21.3
IC50 [36]: 50.5 nM
fold change (FC) [37]: >56

NS(=O)(=O)c1ccc(NC(=O)COC(=O)N2CCCc3cc(Cl)cc(Cl)c32)c(Cl)c1
IC50 [7]: 21 nM
Activity [1]: 187 nM
Activity [2]: 2500 nM

Cc1cc(C)c(N(C)C(=O)SCC(=O)Nc2ccc(S(N)(=O)=O)cc2Cl)c(C)c1
IC50 [7]: 9 nM

N#Cc1ccc(NC(=O)CSC(=O)N2CCCc3cc(Cl)cc(Cl)c32)c(Cl)c1
IC50 [7]: 14 nM
ID95 [2]: 1250 nM

NS(=O)(=O)c1ccc(NC(=O)CNC(=O)N2CCCc3cc(Cl)cc(Cl)c32)c(Cl)c1
Activity [1]: 562 nM
Activity [2]: >10000 nM

NS(=O)(=O)c1ccc(NC(=O)CCC(=O)N2CCCc3cc(Cl)cc(Cl)c32)c(Cl)c1
Activity [1]: 406 nM
Activity [2]: 5000 nM

NS(=O)(=O)c1ccc(NC(=O)C2CC2C(=O)N2CCCc3cc(Cl)cc(Cl)c32)c(Cl)c1 (single isomer, unassigned; 16)
IC50 [7]: 18 nM
Activity [1]: 176 nM
CL [38]: 14 mL/min/kg
half-life [9]: 30 min
Activity [2]: 304 nM
CL [20]: 22 mL/min/kg
half-life [39]: 78 min

Cc1ccc2c(c1)CCCN2C(=O)SCC(=O)Nc1ccc(S(N)(=O)=O)cc1Cl
ID95 [1]: 78 nM
ID95 [2]: 396 nM
fraction unbound [40]: 0.01

NS(=O)(=O)c1ccc(NC(=O)C2CC2C(=O)N2CCCc3cc(Cl)cc(Cl)c32)c(Cl)c1 (single isomer, unassigned; 17)
IC50 [7]: 430 nM
Activity [1]: 922 nM
Activity [2]: 922 nM

NS(=O)(=O)c1ccc(NC(=O)CSC(=O)N2CCCc3cccc(Cl)c32)c(Cl)c1
IC50 [7]: 4 nM
ID95 [1]: 23 nM
ID95 [2]: 47 nM

O=C(CSC(=O)N1CCCc2cc(Cl)cc(Cl)c21)Nc1ccccc1Cl
ID95 [1]: 125 nM
ID95 [2]: 406 nM

NCCCNC(=O)c1ccc(NC(=O)CSC(=O)N2CCCc3cc(Cl)cc(Cl)c32)c(Cl)c1
Activity [3]: 97 nM
Activity [4]: 34 nM

Cc1cccc2c1N(C(=O)SCC(=O)Nc1ccc(S(N)(=O)=O)cc1Cl)CCC2
IC50 [7]: 4 nM
ID95 [1]: 47 nM
ID95 [2]: 219 nM
